The source of these data is ChEMBL document CHEMBL4840308, “Design and synthesis of Mannich base-type derivatives containing imidazole and benzimidazole as lead compounds for drug discovery in Chagas Disease” (Eur J Med Chem, 2021).

The structures appear in SMILES notation. pIC50: −log10 of the molar value. Activity calls are given as the source filed them. The rule behind the calls is not given here.

The test system of series [1] is Trypanosoma cruzi. The series can be described thus: Antitrypanosomal activity against Trypanosoma cruzi trymastigotes assessed as blockage of trypomastigote infectivity at >100 uM incubated for 6 hrs followed by compound washout further infected in BSR cells for 18 hrs measured after 5 days post infection by inverted fluorescence microscope analysis. Conditions: dose microM >100, time 6.0 hrs.

Series [2] in a line: Cytotoxicity against golden hamster BSR cells assessed as reduction in cell viability incubated for 72 hrs followed by alamar blue addition further incubated for 6 hrs. In kind it is cell-based. Conditions: Mesocricetus auratus. Put shortly: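 BSR (BHK-21 subclone) cells, 5 x 10^4/well in DMEM with 5% FBS, adhered 6 h at 37 C, 5% CO2, then given 8-point 2:1 drug dilutions for 72 h; Alamar Blue added for 6 h, absorbance 540 nm; IC50 from sigmoidal variable-slope fit; triplicates, three independent experiments.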

The test system of series [3] is Trypanosoma cruzi. The series can be described thus: Antitrypanosomal activity against Trypanosoma cruzi trypomastigotes assessed as inhibition of cellular invasion incubated for 6 hrs in high-glucose DMEM medium followed by compound washout further infected in BSR cells measured after 72 hrs by fluorescence based analysis. In kind it is functional, organism-based. Put shortly:
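Tissue-culture trypomastigotes exposed to drug dilutions 6 h at 37 C in high-glucose DMEM with 10% FBS, washed 3x PBS, used to infect BSR cells overnight; non-internalised parasites washed off, 1% FBS medium, infection run 72 h further; amastigote fluorescence (ex 488/em 525 nm) read; IC50 for invasion reduction by curve interpolation.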

The nature of series [4]: Selectivity index, ratio of cytotoxicity against golden hamster BSR cells to IC50 for antitrypanosomal activity against Trypanosoma cruzi amastigotes infected in BSR cells. In kind it is toxicity, cell-based. Conditions: read-out: Selectivity Index. Put shortly:
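Selectivity index as ratio of BSR cell IC50 to intracellular amastigote IC50 (72 h fluorescence read-out).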

The test system of series [5] is Trypanosoma cruzi. Briefly: Antitrypanosomal activity against Trypanosoma cruzi amastigotes infected in BSR cells assessed as inhibition of replication of intracellular amastigotes incubated for 72 hrs by fluorescence based analysis. It counts as functional, organism-based. The essentials:
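BSR cells (5 x 10^4/well) attached 6 h, infected overnight with CL-Luc:Neon tissue-culture trypomastigotes at MOI 10, washed 3x PBS, then drug in DMEM with 1% FBS for 72 h; fixed in 4% paraformaldehyde 30 min, fluorescence read ex 488/em 525 nm; IC50 by curve interpolation; triplicates, three experiments.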

Series [6] relates to Trypanosoma cruzi. Briefly: Trypanocidal activity against Trypanosoma cruzi CL-Luc-Neon amastigotes infected in BSR cells assessed as inhibition of parasite growth at 20 times IC50 incubated for 20 days measured after 30 days of compound wash out by epifluorescence microscopy analysis. In kind it is functional, organism-based. Conditions: time 20.0 day. Put shortly:
(§1)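 BSR cells on 8-well slides or 24-well plates infected with CL-Luc:Neon trypomastigotes as in the amastigote assay, then exposed to 10 or 20 x IC50 for 10 or 20 days, compound renewed every 4 days; after removal, followed up to 30 days by light and fluorescence microscopy at 37 C, 5% CO2; three wells per treatment, 30 captures per timepoint; relapse day recorded.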

Series [7] deals with Trypanosoma cruzi. Briefly: Antiprotozoal activity against Trypanosoma cruzi epimastigotes assessed as decrease in parasitemia by measuring change in fluorescence intensity at >2.5 uM measured after 3 days by flourescence based analysis. In kind it is functional, organism-based. As to conditions: dose microM >2.5, time 3.0 day.
Series [8] is described as follows: Selectivity index, ratio of cytotoxicity against golden hamster BSR cells to IC50 for antitrypanosomal activity against Trypanosoma cruzi trypomastigotes. It counts as toxicity, cell-based. As to conditions: read-out: Selectivity Index. The essentials:
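Selectivity index as ratio of BSR cell IC50 to trypomastigote invasion IC50 (6 h pre-exposure, fluorescence read-out).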

Series [9] is described as follows: Selectivity index, ratio of IC50 for cytotoxicity against golden hamster BSR cells to IC50 for antiprotozoal activity against Trypanosoma cruzi epimastigotes. In kind it is toxicity, cell-based. As to conditions: read-out: Selectivity Index. The essentials: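 Selectivity index as ratio of BSR cell IC50 to epimastigote IC50, both from 72 h Alamar Blue assays.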

Series [10] has as its system Trypanosoma cruzi. Briefly: Trypanocidal activity against Trypanosoma cruzi CL-Luc-Neon amastigotes infected in BSR cells assessed as inhibition of parasite growth at 20 times IC50 incubated for 20 days measured after 10 days of compound wash out by epifluorescence microscopy analysis. It counts as functional, organism-based. Conditions: time 20.0 day. The essentials:
as §1

Series [11] deals with Trypanosoma cruzi. Briefly: Trypanocidal activity against Trypanosoma cruzi trypomastigotes assessed as fold decrease in benznidazole IC50 by alamar blue staining based fluorescence analysis relative to control. It counts as functional. Put shortly: (§2)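 Benznidazole IC50 redetermined by Alamar Blue or fluorescence read-outs under each stage's standard seeding conditions in the presence of the partner drug at its IC50; combination index by isobologram method (Ci <1 synergy, =1 additive, >1 antagonism); triplicate per plate, repeated at least twice.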

In series [12] the test system is Trypanosoma cruzi. Briefly: Trypanocidal activity against Trypanosoma cruzi trypomastigotes assessed as inhibition of parasite growth by alamar blue staining based fluorescence analysis. It counts as functional, organism-based.
Series [13] relates to Trypanosoma cruzi. Briefly: Synergistic trypanocidal activity against Trypanosoma cruzi amastigotes assessed as combination index at IC50 in presence of benznidazole by alamar blue staining based fluorescence analysis. It counts as functional. The essentials: as §2
Series [14] has as its system Trypanosoma cruzi. The series can be described thus: Trypanocidal activity against Trypanosoma cruzi amastigotes assessed as inhibition of parasite growth by alamar blue staining based fluorescence analysis. In kind it is functional, organism-based.
The test system of series [15] is Trypanosoma cruzi. The series can be described thus: Trypanocidal activity against Trypanosoma cruzi epimastigotes assessed as fold decrease in benznidazole IC50 by alamar blue staining based fluorescence analysis relative to control. On the set-up: scale not given: the % may be the effect or the level left. In kind it is functional. Put shortly:
as §2

Series [16] is described as follows: Genotoxicity in human TK6 cells assessed as decrease in cell proliferation at 40 uM incubated for 3 hrs by comet assay relative to control. It counts as cell-based. On the set-up: scale not given: the % may be the effect or the level left. As to conditions: tk6, 3 h. The essentials: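 TK-6 cells (6 x 10^5 in 1 mL RPMI 1640 with 10% FBS) treated 3 h, washed, cultured 48 h at 37 C, 5% CO2 with agitation, counted at 24 and 48 h; relative suspension growth = TSG treated/TSG control as percentage; three independent experiments.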

Series [17] has as its system Trypanosoma cruzi. Briefly: Trypanocidal activity against Trypanosoma cruzi epimastigotes assessed as inhibition of parasite growth by alamar blue staining based fluorescence analysis. It counts as functional, organism-based. Put shortly:
(§3)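 CL-Luc:Neon epimastigotes, 2.5 x 10^5/well in RPMI-1640, exposed 72 h at 27 C to 8-point 2:1 serial dilutions (DMSO <0.5% final); Alamar Blue […] added, 24 h further, read at 540 nm; IC50 interpolated from sigmoidal variable-slope fit; triplicates, three independent experiments.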

Series [18] relates to Trypanosoma cruzi. Briefly: Antiprotozoal activity against Trypanosoma cruzi epimastigotes assessed as inhibition of parasite growth incubated for 72 hrs followed by alamar blue addition further incubated for 24 hrs. In kind it is functional, organism-based. Put shortly:
as §3

The test system of series [19] is Trypanosoma cruzi. Briefly: Antitrypanosomal activity against Trypanosoma cruzi trymastigotes assessed as blockage of trypomastigote infectivity at >50 uM incubated for 6 hrs followed by compound washout further infected in BSR cells for 18 hrs measured after 120 hrs post infection by inverted fluorescence microscope analysis. In kind it is functional, organism-based. As to conditions: dose microM >50, time 6.0 hrs. Put shortly:
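Trypomastigotes held 6 h in serial drug concentrations, washed 3x PBS, then infect BSR cells at 10:1 trypomastigote:cell for 18 h; at 120 h post-infection, amastigote replication inspected by inverted epifluorescence microscopy (30 images per treatment, DAPI-stained host nuclei) to find the concentration preventing productive infection.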

Series [20] relates to Trypanosoma cruzi. The series can be described thus: Synergistic trypanocidal activity against Trypanosoma cruzi epimastigotes assessed as combination index at IC50 in presence of benznidazole by alamar blue staining based fluorescence analysis. It counts as functional. Put shortly: as §2
The test system of series [21] is Trypanosoma cruzi. Briefly: Synergistic trypanocidal activity against Trypanosoma cruzi trypomastigotes assessed as combination index at IC50 in presence of benznidazole by alamar blue staining based fluorescence analysis. It counts as functional. The essentials:
as §2

Series [22] deals with Trypanosoma cruzi. Briefly: Trypanocidal activity against Trypanosoma cruzi CL-Luc-Neon amastigotes infected in BSR cells assessed as inhibition of parasite growth at 10 times IC50 incubated for 20 days measured after 10 days of compound wash out by epifluorescence microscopy analysis. It counts as functional, organism-based. Conditions: time 20.0 day. The essentials:
as §1

In series [23] the test system is Trypanosoma cruzi. Briefly: Trypanocidal activity against Trypanosoma cruzi CL-Luc-Neon amastigotes infected in BSR cells assessed as inhibition of parasite growth at 10 times IC50 incubated for 10 days measured after 10 days of compound wash out by epifluorescence microscopy analysis. Conditions: time 10.0 day. In kind it is functional, organism-based. Put shortly: as §1

Series [24] in a line: Genotoxicity in human TK6 cells assessed as decrease in cell proliferation at 20 uM incubated for 3 hrs by comet assay. In kind it is cell-based. As to conditions: tk6, 3 h. The essentials: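 TK-6 human lymphoblastoid cells (6 x 10^5 in 1 mL culture medium) exposed 3 h, washed three times, then grown 48 h in fresh medium at 37 C, 5% CO2 with agitation, and counted at 24 h (to adjust density) and at 48 h. Relative suspension growth is total suspension growth (48 h count / pre-treatment count) as % of untreated control. Triplicates, three independent experiments.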

For the compound `O=C(Cn1ccnc1[N+](=O)[O-])NCc1ccccc1` [BENZNIDAZOLE], the result with Trypanosoma cruzi [1] was inactive. In addition, the values for the pIC50 (in series [2]; in the series with Trypanosoma cruzi [3]; in the series on Trypanosoma cruzi [5]) were 3.57, 4.65 and 6.30, respectively. For the same compound, the selectivity ratio in series [4] amounted to 504; in [8] it was 12; in series [9], 67. Besides, the result in the series with Trypanosoma cruzi [6], with Trypanosoma cruzi [7] and in the series on Trypanosoma cruzi [10] was Active.

For `COc1ccc(C(=O)CCn2ccnc2[N+](=O)[O-])cc1`, the negative logarithm of the IC50 (pIC50) is 4.07 in series [2]; 5.04 in the series with Trypanosoma cruzi [3]; 5.48 with Trypanosoma cruzi [5]; 5.27 in the series on Trypanosoma cruzi [12]; 6.40 with Trypanosoma cruzi [14]; 5.92 in the series with Trypanosoma cruzi [17]. Also, the pIC50 in the series with Trypanosoma cruzi [18] is 5.66. For the same compound, the values for the selectivity ratio in [4], in series [8] and in series [9] were 28, 9 and 43, respectively. The “fold change (FC)” value with Trypanosoma cruzi [11] was determined as 4. The CI with Trypanosoma cruzi [13] turned out to be 0.81; in the series with Trypanosoma cruzi [20], 0.33; with Trypanosoma cruzi [21], 0.21. Moreover, the result in the series with Trypanosoma cruzi [6], in the series with Trypanosoma cruzi [7], with Trypanosoma cruzi [19] and in the series on Trypanosoma cruzi [10] was Active. Moreover, the results for the Activity (in the series with Trypanosoma cruzi [15]; in series [16]) were 70% and 45%, respectively.

Turning to `Cc1ccccc1C(=O)CCn1ccnc1`, the negative logarithm of the IC50 (pIC50) is 3.84 in series [2] and 4.67 in the series on Trypanosoma cruzi [18]. In addition, the selectivity ratio in series [9] worked out at 7.

For `O=C(CCn1ccnc1)c1ccc([N+](=O)[O-])cc1`, the negative-log IC50 (pIC50) in [2] was 4.03; in the series with Trypanosoma cruzi [5], 5.04; in the series with Trypanosoma cruzi [18] it was 4.89. Moreover, the selectivity ratio in series [4] is 10; in [9], 7.

For `O=C(CCn1ccnc1)c1ccc(Cl)c(F)c1`, the negative-log IC50 (pIC50) in [2] was 3.87; in the series on Trypanosoma cruzi [18], 4.63. Besides, the selectivity ratio in [9] was 6.

Consider `O=C(CCn1ccnc1)c1cccc([N+](=O)[O-])c1`, for which the negative-log IC50 (pIC50) in series [2] was 3.75; in the series on Trypanosoma cruzi [3] it was 4.64; with Trypanosoma cruzi [5], 4.91; in the series on Trypanosoma cruzi [18], 4.67. For the same compound, the selectivity ratio came out at 15 in [4], 8 in series [8] and 8 in series [9]. Also, the outcome with Trypanosoma cruzi [22] and in the series on Trypanosoma cruzi [23] was inactive.

For the compound `COc1cc(OC)cc(C(=O)CCn2cnc3ccccc32)c1`, the pIC50 in [2] was 4.15; with Trypanosoma cruzi [18], 4.95. Moreover, the selectivity ratio in series [9] turned out to be 6.

On to `O=C(CCn1ccnc1)c1ccc(F)c2ccccc12`, for which the negative-log IC50 (pIC50) was 4.14 in series [2], 4.78 with Trypanosoma cruzi [3], 5.21 in the series with Trypanosoma cruzi [5] and 5.13 in the series on Trypanosoma cruzi [18]. The values for the selectivity ratio in series [4], in series [8] and in series [9] were 12, 4 and 10, respectively. Besides, the result with Trypanosoma cruzi [22] and in the series on Trypanosoma cruzi [23] was inactive.

As for `O=C(CCn1cnc2ccccc21)C12CC3CC(CC(C3)C1)C2`, the pIC50 is 4.17 in series [2] and 4.61 with Trypanosoma cruzi [18]. Also, in series [9], the selectivity ratio stood at 3.

Regarding `COS(C)(=O)=O` [METHANESULFONIC ACID METHYL ESTER], the Activity entry in series [24] was “Toxic”.
